Experimental data from ChEMBL document CHEMBL4396895, “Identification and Optimization of Novel Cathepsin C Inhibitors Derived from EGFR Inhibitors” (J Med Chem, 2019).
pIC50: −log10 of the molar value. Values belong to the molecule of their own block, whether it stands above or below them. Activity calls are given as the source filed them. The rule behind the calls is not given here.

Experiments:
Dipeptidyl peptidase 1 [1] = target: T1, Dipeptidyl peptidase 1 (Homo sapiens, UniProt P53634); assay: Inhibition of CatL-activated recombinant human C-terminal His10-tagged cathepsin C (25 to 463 residues) expressed in mouse myeloma cells using Gly-Phe-AFC as substrate preincubated for 3 hrs followed by substrate addition and measured after 60 mins; type: cell-free
Outline: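 Activated rhCatC was diluted to 4.4 nM in 25 mM MES, 50 mM NaCl, 5 mM DTT, 0.01% Triton X-100, pH 6.0. It was preincubated with compound (added in 10% DMSO) for 3 h at RT. Gly-Phe-AFC was then added to 100 μM final and read as fluorescence after 60 min. IC50 came from a sigmoidal nonlinear fit; values are means of at least two experiments.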

Dipeptidyl peptidase 1 [2] = target: T1, Dipeptidyl peptidase 1; assay: Inhibition of cathepsin C in human U937 cells using H-Gly-Phe-AFC as substrate preincubated for 4 hrs followed by substrate addition and measured after 60 mins; type: cell-based
Outline: (§1)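 THP1 or U937 cells, grown in RPMI 1640 with 10% FBS, were seeded at 1.0 × 10^6/mL. They were preincubated with threefold serial dilutions of compound for 4 h at 37 °C. H-Gly-Phe-AFC was then added from a 100 μM solution and fluorescence was read after 60 min at 37 °C. Values are means of at least two experiments.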

Dipeptidyl peptidase 1 [3] = target: T1, Dipeptidyl peptidase 1; assay: Inhibition of cathepsin C in human THP1 cells using H-Gly-Phe-AFC as substrate preincubated for 4 hrs followed by substrate addition and measured after 60 mins; type: cell-based; outline: as §1
Dipeptidyl peptidase 1 [4] = target: T1, Dipeptidyl peptidase 1; assay: Inhibition of cathepsin C (unknown origin)
Outline: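 Enzyme preincubated with compound 3 h at RT. Gly-Phe-AFC added (100 μM final) and product fluorescence read after 60 min. IC50 from sigmoidal nonlinear regression, mean of at least two experiments.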

[5] = target: Epidermal growth factor receptor (Homo sapiens, UniProt P00533); assay: Inhibition of EGFR (unknown origin) up to 10 uM using biotin-labelled peptide as substrate preincubated for 2 hrs followed by substrate addition and measured after 30 mins by HTRF FRET assay
Outline: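 EGFR WT was used at 0.1 nM final in 50 mM HEPES pH 7.0, 0.02% NaN3, 0.01% BSA, 0.1 mM orthovanadate, 10 mM MgCl2, 2.5 mM DTT, 6.25 nM SEB. It was preincubated with compound for 2 h. Biotin-peptide (1.4 μM) and ATP (20 μM) were then added for 30 min at RT. Read-out was HTRF/TR-FRET (Ex 320, Em 615/665 nm) with a sigmoidal curve fit.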

[6] = Intrinsic clearance in mouse liver microsomes assessed per mg protein measured after 60 mins in presence of NADPH by LC-MS/MS analysis; type: ADME, Microsome; conditions: read-out: CLH
[7] = Intrinsic clearance in human liver microsomes assessed per mg protein measured after 60 mins in presence of NADPH by LC-MS/MS analysis; type: ADME, Microsome; conditions: read-out: CLH
[8] = Intrinsic clearance in rat liver microsomes assessed per mg protein measured after 60 mins in presence of NADPH by LC-MS/MS analysis; type: ADME, Microsome; conditions: read-out: CLH
Cathepsin S = Cathepsin S (Homo sapiens, UniProt P25774); assay: Inhibition of recombinant human C-terminal polyhistidine-tagged cathepsin S (Met1 to Ile331 residues) expressed in HEK293 cells using MCA-Arg-Pro-Lys-Pro-Val-Glu-NVAL-Trp-Arg-Lys(DNP)-NH2 as substrate preincubated for 30 mins followed by substrate addition and measured after 30 mins
Outline: (§2)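 Recombinant human cathepsin was preincubated with compound for 30 min at RT, then reacted with substrate for 30 min. CatB and CatL were read with Z-Leu-Arg-AMC (Ex 380/Em 460 nm). CatS was read with MCA-Arg-Pro-Lys-Pro-Val-Glu-Nva-Trp-Arg-Lys(DNP)-NH2 (Ex 320/Em 405 nm). E-64 served as inhibitor control.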

Cytochrome P450 2C9 = Cytochrome P450 2C9 (Homo sapiens, UniProt P11712); assay: Inhibition of CYP2C9 (unknown origin); type: ADME
Outline: (§3)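 Tested against recombinant human cytochrome P450 isoforms 1A2, 2D6, 3A4, 2C9 and 2C19.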

Cathepsin B = Cathepsin B (Homo sapiens, UniProt P07858); assay: Inhibition of recombinant human C-terminal polyhistidine-tagged cathepsin B (Arg18 to Ile339 residues) expressed in HEK293 cells using Z-Leu-Arg-AMC as substrate preincubated for 30 mins followed by substrate addition and measured after 30 mins; outline: as §2
Cytochrome P450 1A2 = target: T2, Cytochrome P450 1A2 (Homo sapiens, UniProt P05177); assay: Inhibition of CYP1A2 (unknown origin); type: ADME; outline: as §3
T2 sequence (P05177 whole entry): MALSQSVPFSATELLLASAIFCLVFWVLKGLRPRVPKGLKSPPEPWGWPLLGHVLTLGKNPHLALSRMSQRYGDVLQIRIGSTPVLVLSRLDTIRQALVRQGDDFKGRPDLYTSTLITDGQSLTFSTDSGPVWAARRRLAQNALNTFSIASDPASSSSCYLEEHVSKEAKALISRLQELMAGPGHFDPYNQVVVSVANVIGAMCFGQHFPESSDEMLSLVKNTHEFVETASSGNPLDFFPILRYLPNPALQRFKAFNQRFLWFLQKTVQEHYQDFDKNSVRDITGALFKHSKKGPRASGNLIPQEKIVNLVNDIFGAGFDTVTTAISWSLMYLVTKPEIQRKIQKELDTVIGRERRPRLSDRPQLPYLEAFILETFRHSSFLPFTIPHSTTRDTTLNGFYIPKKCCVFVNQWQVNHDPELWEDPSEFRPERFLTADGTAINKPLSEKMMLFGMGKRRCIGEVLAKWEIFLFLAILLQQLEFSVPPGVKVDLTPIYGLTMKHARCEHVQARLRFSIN

Cytochrome P450 2D6 = Cytochrome P450 2D6 (Homo sapiens, UniProt P10635); assay: Inhibition of CYP2D6 (unknown origin); type: ADME; outline: as §3
Cytochrome P450 2C19 = Cytochrome P450 2C19 (Homo sapiens, UniProt P33261); assay: Inhibition of CYP2C19 (unknown origin); type: ADME; outline: as §3
Cytochrome P450 3A4 = Cytochrome P450 3A4 (Homo sapiens, UniProt P08684); assay: Inhibition of CYP3A4 (unknown origin); type: ADME; outline: as §3
Procathepsin L = Procathepsin L (Homo sapiens, UniProt P07711); assay: Inhibition of recombinant human C-terminal His6-tagged cathepsin L (Glu113 to Val333 and Ala114 to Val333 residues) expressed in mouse myeloma cells using Z-Leu-Arg-AMC as substrate preincubated for 30 mins followed by substrate addition and measured after 30 mins; outline: as §2

pIC50 (Dipeptidyl peptidase 1 [1]): 6.11
SMILES: C=CC(=O)Nc1cccc(Oc2nc(Nc3ccc(N4CCN(CC5CC5)CC4)cc3)ccc2Cl)c1

pIC50 (Dipeptidyl peptidase 1 [1]): 6.66
SMILES: C=CC(=O)Nc1cccc(Oc2nc(Nc3ccc(N4CCN(C)CC4)cc3OC)ccc2N2CCCCC2)c1

pIC50 (Dipeptidyl peptidase 1 [2]): 7.15
pIC50 (Dipeptidyl peptidase 1 [1]): 6.85
pIC50 (Dipeptidyl peptidase 1 [3]): 7.67
SMILES: C=CC(=O)Nc1cc(Oc2nc(Nc3ccc(N4CCN(C)CC4)cc3OC)ccc2N2CCCC2)ccc1OC

pIC50 (Dipeptidyl peptidase 1 [1]): 6.30
SMILES: C=CC(=O)Nc1cccc(Oc2nc(Nc3ccc(N4CCNCC4)cc3)ccc2Cl)c1

pIC50 (Dipeptidyl peptidase 1 [1]): 6.32
SMILES: C=CC(=O)Nc1cccc(Oc2nc(Nc3ccc(N4CCN(C)CC4)cc3)ccc2Cl)c1

pIC50 (Dipeptidyl peptidase 1 [1]): 6.51
SMILES: C=CC(=O)Nc1cc(Oc2nc(Nc3ccc(N4CCC(N(C)C)CC4)cn3)ccc2N2CCCCC2)ccc1C

pIC50 (Dipeptidyl peptidase 1 [4]): < 5.00
SMILES: CN(C)C/C=C/C(=O)Nc1cc2c(Nc3ccc(F)c(Cl)c3)ncnc2cc1O[C@H]1CCOC1 [AFATINIB]

pIC50 (Dipeptidyl peptidase 1 [1]): 5.67
SMILES: C=CC(=O)Nc1cccc(Oc2nc(Nc3cccc(CN)c3)ccc2Cl)c1

pIC50 (Dipeptidyl peptidase 1 [1]): 6.11
SMILES: C=CC(=O)Nc1cccc(Oc2cccc(Nc3ccc(N4CCN(C)CC4)cc3OC)n2)c1

inhibition [5]: inactive
pIC50 (Dipeptidyl peptidase 1 [1]): 6.81
SMILES: C=CC(=O)Nc1cc(Oc2nc(Nc3ccc(N4CCN(C)CC4)cc3OC)ccc2-c2ccccc2)ccc1C

pIC50 (Dipeptidyl peptidase 1 [4]): 5.57
SMILES: C=CC(=O)Nc1cc2c(Nc3ccc(F)c(Cl)c3)ncnc2cc1OCCCN1CCOCC1 [CANERTINIB]

SMILES: C=CC(=O)Nc1cc(Nc2nccc(-c3cn(C)c4ccccc34)n2)c(OC)cc1N(C)CCN(C)C [OSIMERTINIB]
pIC50 (Dipeptidyl peptidase 1 [4]): 4.48

pIC50 (Dipeptidyl peptidase 1 [1]): < 5.00
SMILES: C=CC(=O)Nc1cccc(Oc2nc(Nc3ccc(N4CCOCC4)cc3)ccc2Cl)c1

pIC50 (Dipeptidyl peptidase 1 [2]): 7.94
inhibition [5]: inactive
microsomal CLint [6]: 866 µL/min/mg
microsomal CLint [7]: 3.9 µL/min/mg
pIC50 (Dipeptidyl peptidase 1 [1]): 8.40
pIC50 (Dipeptidyl peptidase 1 [3]): 8.17
microsomal CLint [8]: 11 µL/min/mg
SMILES: C=CC(=O)Nc1cc(Oc2nc(Nc3ccc(N4CCN(C)CC4)cc3OC)ccc2N2CCCC2)ccc1C(F)(F)F

pIC50 (Cathepsin S): < 5.00
pIC50 (Cytochrome P450 2C9): < 5.00
pIC50 (Cathepsin B): 5.00 to 5.52
pIC50 (Dipeptidyl peptidase 1 [2]): 7.39
pIC50 (Cytochrome P450 1A2): 5.06
inhibition [5]: inactive
microsomal CLint [6]: 26.7 µL/min/mg
microsomal CLint [7]: 4.3 µL/min/mg
pIC50 (Cytochrome P450 2D6): < 5.00
pIC50 (Dipeptidyl peptidase 1 [1]): 7.36
pIC50 (Dipeptidyl peptidase 1 [3]): 7.91
pIC50 (Cytochrome P450 2C19): 5.00
microsomal CLint [8]: 23.1 µL/min/mg
pIC50 (Cytochrome P450 3A4): < 5.00
pIC50 (Procathepsin L): 5.00 to 5.52
SMILES: C=CC(=O)Nc1cc(Oc2nc(Nc3ccc(N4CCN(C)CC4)cc3OC)ccc2N2CCCC2)ccc1C

pIC50 (Dipeptidyl peptidase 1 [2]): 8.00
microsomal CLint [6]: 22 µL/min/mg
microsomal CLint [7]: 6 µL/min/mg
pIC50 (Dipeptidyl peptidase 1 [1]): 7.54
pIC50 (Dipeptidyl peptidase 1 [3]): 8.19
microsomal CLint [8]: 13 µL/min/mg
SMILES: C=CC(=O)Nc1cc(Oc2nc(Nc3ccc(N4CCN(C)CC4)nc3OC)ccc2N2CCCCC2)ccc1C

pIC50 (Dipeptidyl peptidase 1 [1]): 6.87
SMILES: C=CC(=O)Nc1cc(Oc2nc(Nc3ccc(N4CCN(C(C)=O)CC4)cc3OC)ccc2N2CCCCC2)ccc1C

pIC50 (Dipeptidyl peptidase 1 [2]): 8.13
inhibition [5]: inactive
microsomal CLint [6]: 6 µL/min/mg
microsomal CLint [7]: 4.9 µL/min/mg
pIC50 (Dipeptidyl peptidase 1 [1]): 7.47
pIC50 (Dipeptidyl peptidase 1 [3]): 8.31
microsomal CLint [8]: 9 µL/min/mg
SMILES: C=CC(=O)Nc1cc(Oc2nc(Nc3ccc(N4CCN(C)CC4)cc3OC)ccc2N2CCCC(O)C2)ccc1C (racemic)
